How the values were obtained:
[1] = system: A172 cells; experiment: Transwell migration assay; assay type: cell-based, human; settings: 4 hours, 30 μM
Outline: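 Treated A172 cells (1 x 10^5) were seeded into inserts with 8.0 µm PET membranes in serum-free medium. The lower well held DMEM with 10% FBS, and FBS-free wells served as control. After 4 h, cells were Giemsa-stained and 5 fields per well were imaged at 10X.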

[2] = system: A172 cells; experiment: Wound healing assay; assay type: cell-based, human; settings: 24 hours, BAP2 at 10 μM
Outline: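 A172 cells were seeded at 50,000/well, grown overnight, then kept in serum-free DMEM for 24 h. A scratch was made and compounds added. Cells grew 24 h, until DMSO-control scratches closed, then were Giemsa-stained and imaged at 10X.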

[3] = system: GBM cell; experiment: Combination with As2O3, GBM cell proliferation; assay type: cell-based
[4] = system: D54 cells; experiment: Clonogenic survival assay with ionizing radiation; assay type: cell-based; settings: 1 μM, 0-6 Gy
Outline: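 D54 monolayer cells (37 °C, 5% CO2, mycoplasma-tested, STR-authenticated) were irradiated at 0, 1, 2, 4 or 6 Gy and plated immediately at 200, 200, 400, 600 and 1000 cells/well. Test compounds (1 μM), reference inhibitor (0.05 μM) or DMSO were added. After 10–12 days, colonies were stained with 0.1% crystal violet.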

[5] = biological target: PDI (Homo sapiens, UniProt P07237); experiment: PDI reductase assay after competition with N-acetyl cysteine; assay type: biochemical; settings: compound 40 μM; 0, 1, 2 or 5 mM NAC; listed as BAP2
Chain of PDI (P07237 18-508): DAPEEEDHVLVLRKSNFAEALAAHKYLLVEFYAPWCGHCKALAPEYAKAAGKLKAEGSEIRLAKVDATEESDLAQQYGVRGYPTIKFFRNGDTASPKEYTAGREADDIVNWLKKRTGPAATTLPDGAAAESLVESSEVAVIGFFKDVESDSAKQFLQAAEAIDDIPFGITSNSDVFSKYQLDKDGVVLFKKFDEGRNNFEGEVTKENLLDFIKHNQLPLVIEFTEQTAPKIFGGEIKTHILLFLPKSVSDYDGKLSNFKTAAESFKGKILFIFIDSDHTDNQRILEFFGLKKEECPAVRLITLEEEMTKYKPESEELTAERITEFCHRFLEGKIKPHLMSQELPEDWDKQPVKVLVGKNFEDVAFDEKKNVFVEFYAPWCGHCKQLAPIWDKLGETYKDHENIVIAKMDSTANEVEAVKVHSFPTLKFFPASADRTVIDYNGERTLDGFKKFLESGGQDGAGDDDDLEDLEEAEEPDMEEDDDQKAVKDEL
Outline: (§1)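 N-terminal His-tagged human PDI was expressed in E. coli BL21(DE3) pLysS with 1 mM IPTG for 4 h at 37 °C. It was purified on Ni-NTA and dialyzed into 100 mM sodium phosphate, 2 mM EDTA, pH 7.0. PDI (0.4 μM) was preincubated 1 h with compound in phosphate/EDTA buffer with 8 μM DTT. DTT (500 μM) and bovine insulin (130 μM) were then added at room temperature. Aggregation was read at 620 nm. Percent activity came from the 0–80 min change, corrected for DTT alone.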

[6] = biological target: T1, H256A PDI (Homo sapiens, UniProt P07237, H256A); experiment: Thermal shift assay, H256A PDI; assay type: binding; settings: 100 μM
T1 sequence (P07237 18-508 H256A): as the sequence (P07237 18-508) above, with H239A counted along it
Outline: (§2)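 Purified PDI (wild-type, C53S/C397S or H256A; 0.5 mg/mL in 50 mM Tris, pH 7.0) was mixed with compound in DMSO and ROX dye. Samples were heated from 25 to 99 °C at 1 °C/min. Boltzmann melting temperature was compared with the 5% DMSO control.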

[7] = biological target: wild-type PDI (Homo sapiens, UniProt P07237); experiment: Thermal shift assay, wild-type PDI; assay type: binding; settings: recombinant PDI, dose-dependent, up to 100 μM
Chain of wild-type PDI (P07237 18-508): as the sequence (P07237 18-508) above
Outline: as §2

[8] = biological target: T1, H256A PDI; experiment: PDI reductase assay, H256A mutant PDI; assay type: biochemical; settings: 10 μM
Outline: as §1

[9] = biological target: b’ domain of PDI (Homo sapiens, UniProt P07237); experiment: ANS spectral scan; assay type: binding; settings: 5 μM PDI, 100 μM compound
Chain of b’ domain of PDI (P07237 18-508): as above
Outline: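 Human PDI was preincubated with 100 μM compound or matching DMSO in TBS at 37 °C for 1 h. ANS was then added, followed by 20 min in the dark at 25 °C. Fluorescence spectrum: Ex 370 nm, Em 400–700 nm.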

[10] = biological target: C53S/C397S PDI (Homo sapiens, UniProt P07237, C397S/C53S); experiment: Thermal shift assay, C53S/C397S PDI; assay type: binding; settings: 100 μM
Chain of C53S/C397S PDI (P07237 18-508 C53S/C397S): as the sequence (P07237 18-508) above, with C36S, C380S counted along it
Outline: as §2

[11] = system: U87MG; experiment: MTT growth inhibition assay, U87MG; assay type: cell-based, human; settings: read-out: IC50, cytotoxicity U87MG, 72 hours, listed as 6 (BAP2)
Outline: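 U87MG seeded at 5000 cells/well, incubated overnight at 37 °C and 5% CO2, then given test compound or vehicle for 72 h. MTT (3 mg/mL) was added for 4 h at 37 °C. Formazan was dissolved in DMSO with 15 min shaking at room temperature and read at 570 nm. Inhibition was calculated as [1-(At-Ab)/(Ac-Ab)]×100 against untreated and blank wells.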

[12] = system: GRP78; experiment: Western blot, GRP78 expression; assay type: cell-based, human; settings: U87MG cells; 20 μM (PACMA31 1.0 μM), 24 hours
Outline: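 Treated U87MG cells were lysed by sonication in Tris/NaCl/Triton X-100/SDS buffer (pH 7.4) and spun at 13,500×g, 4 °C, 10 min. Protein was quantified by BCA. 30 μg per lane ran on 10% gels and transferred to PVDF. Primary antibodies were applied overnight at 4 °C. Fluorescent secondaries were imaged.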

N#Cc1cccc(/C=C/C(=O)c2ccc(O)cc2)c1 [Compound 6, (E)-3-(3-(4-Hydroxyphenyl)-3-oxoprop-1-en-1-yl)benzonitrile]
transwell migration [1]: inhibited migration | wound healing / cell migration [2]: inhibited wound healing | inhibition of GBM cell proliferation in combination with As2O3 [3]: synergistically | synergy with ionizing radiation (IR) [4]: synergized with IR | activity after competition with N-acetyl cysteine (NAC) [5]: unaffected by up to 5 mM NAC | stabilization (thermal shift) in the H256A mutant [6]: abolished | increase of melting temperature [7]: more than 1 °C | activity against H256A mutant PDI [8]: abolished upon mutation | effect on ANS fluorescence [9]: hindered the ability of ANS to fluoresce | stabilization (thermal shift) in the C53S/C397S mutant [10]: but not the C53S/C397S mutant | IC50 [11]: 10.3 ± 2.3 µM | expression of GRP78 [12]: increase in expression of GRP78

— PMC8276234 (Journal of medicinal chemistry, 2019)
